In brackets after ≈: the same amount, converted by molar mass. Activity calls are given as the source filed them. The rule behind the calls is not given here.
Tests used:
[1] = Tmax in Balb/C mouse at 10 mg/kg, po; format: ADME, organism-based; details: in vivo
How it was run: (§1)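 Male Balb/C mice (n = 3) dosed iv at 5 mg/kg and po at 10 mg/kg. Vehicle was 70% 25 mM acetate buffer pH 4.0, 5% ethanol and 25% PEG 400.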

[2] = Half life in dog liver microsomes in presence of UGT/UDPGA; format: ADME, Canis lupus familiaris, Microsome
Cytochrome P450 2C9 = Cytochrome P450 2C9 (Homo sapiens, UniProt P11712); experiment: Induction of recombinant CYP2C9 (unknown origin) up to 24 microM; format: ADME; details: recombinant enzyme
[3] = Total AUC in Beagle dog at 1 mg/kg, iv; format: ADME, organism-based, Canis lupus familiaris; design: dose 1 mg/kg, time AUCmax, route intravenous; details: in vivo
How it was run: (§2)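 Male Beagle dogs (n = 2) were pretreated with pentagastrin and dosed iv at 1 mg/kg and po at 5 mg/kg. The oral vehicle was 5% ethanol, 45% PEG400 and 50% 25 mM acetate buffer pH 4.0. The iv vehicle was 5:45:50 EtOH/PEG400/saline at 1 mL/kg.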

[4] = Volume of distribution at steady state in Beagle dog at 1 mg/kg, iv; format: ADME, organism-based, Canis lupus familiaris; details: in vivo, read-out: Vdss; how it was run: as §2
[5] = Cardiovascular toxicity in rat 1 mg/kg, po dosed every 3 days on and 4 days off treatment regime for 1 month; format: organism-based; details: in vivo
[6] = Metabolic stability of compound in rat liver microsomes assessed as compound remaining after 10 mins; format: ADME, Microsome; details: read-out: Stability
[7] = Cmax in Balb/C mouse at 10 mg/kg, po; format: ADME, organism-based; design: dose 10 mg/kg, route oral; details: in vivo
How it was run: (§3)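 Male Balb/C mice, n = 3, dosed at 5 mg/kg iv or 10 mg/kg po. The vehicle was 70% 25 mM acetate buffer pH 4.0, 5% ethanol and 25% PEG 400.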

Cytochrome P450 1A2 = molecular target: T1, Cytochrome P450 1A2 (Homo sapiens, UniProt P05177); experiment: Inhibition of recombinant CYP1A2 (unknown origin); format: ADME
T1 sequence (P05177 whole entry): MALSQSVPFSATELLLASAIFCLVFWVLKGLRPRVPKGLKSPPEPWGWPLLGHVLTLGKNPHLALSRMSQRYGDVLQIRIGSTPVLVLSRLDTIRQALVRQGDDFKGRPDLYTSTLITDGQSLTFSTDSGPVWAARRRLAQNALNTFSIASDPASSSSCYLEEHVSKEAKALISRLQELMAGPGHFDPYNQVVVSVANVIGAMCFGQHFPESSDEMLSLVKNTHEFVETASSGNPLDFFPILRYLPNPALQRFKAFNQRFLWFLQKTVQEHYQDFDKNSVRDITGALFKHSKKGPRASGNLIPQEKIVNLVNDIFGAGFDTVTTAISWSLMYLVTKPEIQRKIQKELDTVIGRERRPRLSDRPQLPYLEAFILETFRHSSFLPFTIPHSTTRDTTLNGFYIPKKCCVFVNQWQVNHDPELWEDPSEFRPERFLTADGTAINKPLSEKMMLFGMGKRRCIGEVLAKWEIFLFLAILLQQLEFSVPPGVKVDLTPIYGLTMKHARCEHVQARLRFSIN

[8] = Volume of distribution at steady state in Balb/C mouse at 5 mg/kg, iv; format: ADME, organism-based; details: in vivo, read-out: Vdss; how it was run: as §1
MC-38 = experiment: Antitumour activity against mouse MC38 cells allografted in C57Bl/6 mouse assessed as reduction in tumour growth at 3.75 mg/kg, po dosed every 3 days on and 4 days off treatment regime and cotreated with anti-PD1 at 10 mg/kg, ip every 4 days for 3 doses measured for ten doubling times after cessation of treatment by digital caliper analysis; format: functional, organism-based
How it was run: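 MC38 cells (0.1 mL at 1 × 10^7 cells/mL) were implanted subcutaneously in the right flank of C57/BL6 mice. Randomization was at about 100 mm3, typically day 5. Oral dosing ran 3 days on, 4 days off, over 28 days. Anti-PD-1 was given at 10 mg/kg IP every 4 days for three doses, with isotype MOPC-21 IgG1 as control on the same schedule.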

[9] = Aqueous solubility of the compound at pH 6.5; format: physicochemical; details: aqueous solution, read-out: solubility
[10] = Half life in dog liver microsomes in presence of NADPH; format: ADME, Canis lupus familiaris, Microsome
[11] = Half life in mouse liver microsomes in presence of NADPH; format: ADME, Microsome
[12] = Clearance in Balb/C mouse at 5 mg/kg, iv; format: ADME, organism-based; details: in vivo; how it was run: as §3
[13] = Half life in rat liver microsomes in presence of UGT/UDPGA; format: ADME, Microsome
Cytochrome P450 2D6 = Cytochrome P450 2D6 (Homo sapiens, UniProt P10635); experiment: Induction of recombinant CYP2D6 (unknown origin) up to 24 microM; format: ADME; details: recombinant enzyme
[14] = MRT in Balb/C mouse at 5 mg/kg, iv; format: ADME, organism-based; details: in vivo; how it was run: as §1
Mus musculus = experiment: Antitumor activity in compound-mediated tumor cured C57Bl/6 mouse allografted with mouse MC38 cells assessed as tumor growth following rechallenge with newly implanted mouse LL2 cells treated at 3.75 to 15 mg/kg, po qd for 28 days and cotreated with anti-PD1 at 10 mg/kg, ip every 4 days for 3 doses prior to LL2 cells rechallenge by digital caliper analysis; format: functional, organism-based
How it was run: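 Mice cured by oral dosing plus anti-PD-1 (10 mg/kg IP, every 4 days, three doses) were re-implanted with MC38 or LL2 cells. Tumor growth was compared with naive mice.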

[15] = MRT in Beagle dog at 1 mg/kg, iv; format: ADME, organism-based, Canis lupus familiaris; details: in vivo; how it was run: as §2
[16] = Half life in Sprague Dawley rat at 5 mg/kg, iv; format: ADME, organism-based; details: in vivo
How it was run: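 Male Sprague–Dawley rats (n = 3) dosed iv at 5 mg/kg as a PEG400 solution, alongside a 10 mg/kg oral arm. Half-life was derived from the iv profile.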

TGF-beta receptor type-1 = molecular target: T2, TGF-beta receptor type-1 (Mus musculus, UniProt Q64729); experiment: Inhibition of TGFbetaR1 in TGFbeta-stimulated mouse NIH3T3 cells assessed as reduction in SMAD3 phosphorylation; format: cell-based
T2 sequence (Q64729 whole entry): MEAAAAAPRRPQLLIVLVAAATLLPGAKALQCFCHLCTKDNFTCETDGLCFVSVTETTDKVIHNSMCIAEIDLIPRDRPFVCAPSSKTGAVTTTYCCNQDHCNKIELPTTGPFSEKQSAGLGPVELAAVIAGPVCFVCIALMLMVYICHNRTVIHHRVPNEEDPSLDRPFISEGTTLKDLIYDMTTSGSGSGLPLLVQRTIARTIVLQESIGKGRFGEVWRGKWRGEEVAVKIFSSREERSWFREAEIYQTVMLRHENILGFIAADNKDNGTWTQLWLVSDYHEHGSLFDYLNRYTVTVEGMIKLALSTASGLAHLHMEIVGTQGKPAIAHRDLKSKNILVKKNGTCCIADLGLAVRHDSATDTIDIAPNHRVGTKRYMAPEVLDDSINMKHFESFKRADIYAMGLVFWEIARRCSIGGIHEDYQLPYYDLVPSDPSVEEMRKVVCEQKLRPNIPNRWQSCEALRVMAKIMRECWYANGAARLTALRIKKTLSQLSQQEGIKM

Sequence of Cytochrome P450 2D6 (P10635 whole entry): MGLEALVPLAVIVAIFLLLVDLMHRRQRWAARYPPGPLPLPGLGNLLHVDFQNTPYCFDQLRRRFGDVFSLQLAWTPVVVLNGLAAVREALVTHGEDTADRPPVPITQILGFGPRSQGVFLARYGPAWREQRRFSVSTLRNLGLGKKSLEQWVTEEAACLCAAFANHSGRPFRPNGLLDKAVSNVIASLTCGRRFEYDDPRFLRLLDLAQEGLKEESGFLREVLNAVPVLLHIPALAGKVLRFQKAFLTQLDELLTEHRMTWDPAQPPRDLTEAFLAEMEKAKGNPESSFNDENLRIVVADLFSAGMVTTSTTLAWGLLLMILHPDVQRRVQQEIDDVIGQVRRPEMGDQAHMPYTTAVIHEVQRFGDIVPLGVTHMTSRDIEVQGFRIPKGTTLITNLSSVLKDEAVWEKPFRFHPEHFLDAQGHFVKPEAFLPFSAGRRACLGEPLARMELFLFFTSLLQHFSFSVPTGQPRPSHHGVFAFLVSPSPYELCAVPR
Sequence of Cytochrome P450 2C9 (P11712 whole entry): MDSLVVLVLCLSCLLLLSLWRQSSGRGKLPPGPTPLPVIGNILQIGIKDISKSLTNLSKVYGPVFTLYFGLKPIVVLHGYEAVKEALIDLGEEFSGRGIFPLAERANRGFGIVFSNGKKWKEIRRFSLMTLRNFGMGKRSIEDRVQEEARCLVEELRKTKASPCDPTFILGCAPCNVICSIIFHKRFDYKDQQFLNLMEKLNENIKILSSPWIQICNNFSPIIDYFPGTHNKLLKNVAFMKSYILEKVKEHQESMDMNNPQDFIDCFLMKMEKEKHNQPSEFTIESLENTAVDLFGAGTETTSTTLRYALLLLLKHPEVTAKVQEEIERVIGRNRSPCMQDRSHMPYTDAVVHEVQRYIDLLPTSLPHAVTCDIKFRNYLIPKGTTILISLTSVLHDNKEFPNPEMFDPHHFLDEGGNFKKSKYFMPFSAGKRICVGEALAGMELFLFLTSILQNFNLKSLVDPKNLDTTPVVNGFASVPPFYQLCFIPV

Tmax [1]: 0.3 h
half-life [2]: 1.53 h
Activity (Cytochrome P450 2C9): Not Active
AUC [3]: 7 µM·h
Vd [4]: 1.1 L/kg
remaining at 10 min [6]: 91%
Cmax [7]: 16 µM
IC50 (Cytochrome P450 1A2): > 20000 nM
Vd [8]: 4.5 L/kg
solubility [9]: 47 µg/mL (≈ 123 µM)
half-life [10]: 0.617 h
half-life [11]: 0.467 h
clearance [12]: 8.3 mL/min/kg
half-life [13]: > 2 h
Activity (Cytochrome P450 2D6): Not Active
MRT [14]: 9 h
MRT [15]: 3.1 h
half-life [16]: 5.7 h
IC50 (TGF-beta receptor type-1): 50 nM
SMILES: N#Cc1cnc2ccc(-c3c(-c4ccc(F)c(Cl)c4)ncn3CCO)nn12
Activity [5]: Non-Toxic
inhibition (MC-38): Active
Activity (Mus musculus): inactive
